From PMC7870562 (Bioorganic chemistry, 2020)

Columns and labels:
A431 cells [1] = assay: MTT cytotoxicity / cell viability assay, A431; type: cell-based, human; conditions: for IC50: Homo sapiens, A-431, 48 h; for selectivity index: IC50 HaCaT / IC50 A431
How it was run: (§1)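 Cells in 5–10% FBS/DMEM were seeded at 5×10³ per well, refed at 24 h and grown to 70% confluence. They were treated for 48 h at 37°C, 5% CO2 with two-fold serial dilutions of test compound in DMSO (≤0.1%), […], in 8–10 repeats. After MTT, absorbance was read at 562 nm. Viability was expressed relative to DMSO controls and IC50 derived by nonlinear regression. Data are mean ± SD of ≥5 independent experiments in octuplicates.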

UWBCC1 cells = assay: MTT cytotoxicity / cell viability assay, UWBCC1; type: cell-based, human; conditions: for IC50: Homo sapiens, 48 h; for selectivity index: IC50 HaCaT / IC50 UWBCC1
How it was run: as §1

HaCaT = assay: MTT cytotoxicity / cell viability assay, HaCaT keratinocytes; type: cell-based; conditions: Homo sapiens, 48 h
How it was run: as §1

CDK2/Cyclin A = CDK2/Cyclin A (Homo sapiens, UniProt P24941); assay: In vitro kinase activity assay; type: biochemical; conditions: 10-dose, three-fold serial dilution from 100 μM
How it was run: (§2)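 Kinase profiling was run at Reaction Biology. IC50 values came from 10-dose mode, three-fold serial dilutions starting at 100 μM. Reference inhibitors were co-assayed at 1 and 10 μM.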

A375 cells [2] = assay: MTT cytotoxicity / cell viability assay, A375; type: cell-based, human; conditions: for IC50: Homo sapiens, A-375, 48 h; for selectivity index: IC50 melanocytes / IC50 A375
How it was run: as §1

c-Kit = c-Kit (Homo sapiens, UniProt P10721); assay: In vitro kinase activity assay; type: biochemical
c-Kit, sequence (P10721 26-976): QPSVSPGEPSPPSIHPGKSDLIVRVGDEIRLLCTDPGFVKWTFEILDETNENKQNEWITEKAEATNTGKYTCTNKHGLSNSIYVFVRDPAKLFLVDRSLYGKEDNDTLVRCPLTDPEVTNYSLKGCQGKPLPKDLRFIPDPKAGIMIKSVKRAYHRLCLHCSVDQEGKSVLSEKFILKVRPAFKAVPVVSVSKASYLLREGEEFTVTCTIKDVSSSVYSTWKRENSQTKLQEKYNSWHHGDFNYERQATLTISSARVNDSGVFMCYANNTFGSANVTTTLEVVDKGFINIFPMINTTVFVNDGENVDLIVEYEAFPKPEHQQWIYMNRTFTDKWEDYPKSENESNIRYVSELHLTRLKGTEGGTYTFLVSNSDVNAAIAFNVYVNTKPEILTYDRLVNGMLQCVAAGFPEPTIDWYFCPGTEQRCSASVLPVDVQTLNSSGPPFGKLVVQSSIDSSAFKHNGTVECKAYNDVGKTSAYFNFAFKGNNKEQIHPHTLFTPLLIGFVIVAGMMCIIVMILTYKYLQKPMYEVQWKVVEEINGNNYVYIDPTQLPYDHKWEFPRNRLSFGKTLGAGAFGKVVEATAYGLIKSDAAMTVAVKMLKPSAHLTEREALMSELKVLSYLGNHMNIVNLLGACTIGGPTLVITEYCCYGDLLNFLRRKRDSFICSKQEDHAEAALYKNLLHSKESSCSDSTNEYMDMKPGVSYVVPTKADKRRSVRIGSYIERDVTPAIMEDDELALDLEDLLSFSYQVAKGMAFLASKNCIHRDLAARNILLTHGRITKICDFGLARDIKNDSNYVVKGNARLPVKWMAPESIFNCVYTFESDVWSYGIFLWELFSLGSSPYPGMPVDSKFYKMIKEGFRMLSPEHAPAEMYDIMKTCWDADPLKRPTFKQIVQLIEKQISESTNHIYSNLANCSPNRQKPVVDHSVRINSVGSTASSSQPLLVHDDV
How it was run: as §2

SK-Mel-28 cells = assay: MTT cytotoxicity / cell viability assay, SK-Mel-28; type: cell-based, human; conditions: for IC50: Homo sapiens, SK-MEL-28, 48 h; for selectivity index: IC50 melanocytes / IC50 SK-Mel-28
How it was run: as §1

Melanocyte = assay: MTT cytotoxicity / cell viability assay, normal melanocytes; type: cell-based; conditions: Homo sapiens, 48 h
How it was run: as §1

mTOR/FRAP1 = mTOR/FRAP1 (Homo sapiens, UniProt P42345); assay: In vitro kinase activity assay; type: biochemical; conditions: for IC50: mTOR/FRAP1 IC50, 10-dose, three-fold serial dilution from 100 μM
How it was run: as §2

CDK2/Cyclin E = CDK2/Cyclin E (Homo sapiens, UniProt P24941); assay: In vitro kinase activity assay; type: biochemical; conditions: 10-dose, three-fold serial dilution from 100 μM
How it was run: as §2

A375 cells [3] = assay: DAPI staining of apoptotic nuclei, A375; type: cell-based, human
How it was run: (§3)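 Equal numbers of cells were seeded in T-25 flasks and exposed to test compound at different concentrations for 36 h. Cells were PBS-washed, stained with DAPI in PBS and imaged by fluorescence microscopy at 10x and 1.6×10x. Apoptotic nuclei were scored by morphology and expressed as percentage of cells.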

A431 cells [4] = assay: DAPI staining of apoptotic nuclei, A431; type: cell-based, human
How it was run: as §3

A375 and A431 cells [5] = assay: Scratch wound healing assay; type: cell-based, human; conditions: A375 and A431, ½IC50, IC50, 2×IC50, 48 h; for inhibition of wound closure: vs untreated controls
How it was run: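 Confluent A375 or A431 monolayers in complete DMEM received two parallel scratches made with a 200-μL pipette tip, then were washed. Wells were treated at ½IC50, IC50 or 2×IC50 for 48 h. Wound area was measured by image analysis as a percentage of the initial cell-free area versus 0 h and 48 h controls. Data are mean ± SD of three independent experiments; one-way ANOVA with Dunn's test.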

A375 and A431 cells [6] = assay: Colony formation assay; type: cell-based, human; conditions: A375 and A431, ½IC50, IC50, 2×IC50, concentration-dependent
How it was run: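 DMSO ≤0.1% v/v was the vehicle control. Cells were trypsinized and ~1000 reseeded per 10-cm2 plate, then grown 10–14 days drug-free at 37°C, 5% CO2, with medium renewed every 2–3 days. Colonies were stained with 0.5% Gentian violet in ~64% methanol/4% paraformaldehyde. Results are percent of control, mean ± SD of three independent experiments.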

A375 and A431 cells [7] = assay: Western blot analysis of apoptosis, cell cycle and c-Kit markers; type: cell-based, human; conditions: A375 and A431, IC50 and 2×IC50, 48 h
How it was run: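 Cells were plated at 3×10⁵ overnight and treated at 0, IC50 or 2×IC50 (<0.1% DMSO) for 48 h. Lysates were made in ice-cold RIPA with protease/phosphatase inhibitors and PMSF (15 min), then run on SDS-PAGE. Blots were probed with primary antibodies at 1:250–1:1000 and HRP secondary at 1:2000. Bands were normalized to β-actin, GAPDH or Rab11 and given as % expression; three independent experiments, one-way ANOVA with Dunn's test.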

[8] = A375, treated 36 hours at ½IC50
[9] = A431, treated 36 hours at ½IC50

SMILES	IC50 (CDK2/Cyclin A)	IC50 (c-Kit)	IC50 (CDK2/Cyclin E)	IC50 (mTOR/FRAP1)	IC50 (A431 cells [1])	selectivity index (A431 cells [1])	IC50 (UWBCC1 cells)	selectivity index (UWBCC1 cells)	IC50 (HaCaT)	IC50 (A375 cells [2])	selectivity index (A375 cells [2])	IC50 (SK-Mel-28 cells)	IC50 (Melanocyte)	selectivity index (SK-Mel-28 cells)	DAPI (+) apoptotic cells (A375 cells [3]; A375, treated 36 hours at IC50)	DAPI (+) apoptotic cells (A375 cells [3]; [8])	DAPI (+) apoptotic cells (A431 cells [4]; [9])	DAPI (+) apoptotic cells (A431 cells [4]; A431, treated 36 hours at IC50)	other results
O=c1c(O)c(-c2cc(C(F)(F)F)cc(C(F)(F)F)c2)oc2ccccc12 [F6, 2-(3,5-Bis(trifluoromethyl)phenyl)-3-hydroxy-4H-chromen-4-one]	> 100 µM	> 100 µM	–	–	8.6 ± 0.5 µM	3.6	6.6 ± 0.79 µM	4.7	31 ± 1.9 µM	7 ± 0.32 µM	3.7	27 ± 4.1 µM	26 ± 1.3 µM	–	–	–	–	–	–
Cc1ccc2c(=O)c(O)c(-c3ccc(C(C)(C)C)cc3)oc2c1 [F11, 2-(4-(Tert-butyl)phenyl)-3-hydroxy-7-methyl-4H-chromen-4-one]	32.5 µM	–	–	–	4.7 ± 0.9 µM	4.7	9.7 ± 0.6 µM	2.3	25 ± 0.78 µM	11 ± 2 µM	2.4	18 ± 2 µM	26 ± 1.1 µM	1.4	–	–	–	–	inhibition of mTOR kinase activity (in words) (mTOR/FRAP1): did not substantively inhibit
O=c1c(O)c(-c2ccccc2)oc2cc(Br)ccc12 [F14, 7-Bromo-3-hydroxy-2-phenyl-4H-chromen-4-one]	6.64 µM	0.13 µM	5.38 µM	> 100 µM	5.3 ± 2.1 µM	4.5	3.3 ± 1.3 µM	7.3	24 ± 0.2 µM	15 ± 0.08 µM	1.4	22 ± 4.3 µM	24 ± 0.84 µM	–	10.9%	6.2%	6.92%	–	–
COc1cccc(-c2oc3cc(C)ccc3c(=O)c2O)c1 [F9, 3-Hydroxy-2-(3-methoxyphenyl)-7-methyl-4H-chromen-4-one]	2.95 µM	0.12 µM	1.78 µM	1.42 µM	9.2 ± 0.7 µM	2.9	9.4 ± 0.3 µM	2.9	27 ± 0.3 µM	12 ± 0.9 µM	2.2	17 ± 1 µM	26 ± 1.6 µM	1.5	18.2%	7.5%	7.93%	19.1%	inhibition of wound closure (A375 and A431 cells [5]): 28–72%
O=c1c(O)c(-c2ccc(O)c(O)c2)oc2cc(O)ccc12 [F0, 3´,4´,7-trihydroxyflavonol, reference compound]	2.62 µM	1.34 µM	3.34 µM	28.7 µM	26 ± 1 µM	1.2	28 ± 0.2 µM	1.1	30 ± 1.1 µM	21 ± 1 µM	1.6	29 ± 4 µM	33 ± 2.7 µM	1.1	–	–	–	–	–
O=c1c(O)c(-c2ccccc2)oc2ccccc12 [F1, 3-Hydroxy-2-phenyl-4H-chromen-4-one]	–	–	–	–	15 ± 0.04 µM	2.5	12 ± 0.8 µM	3.2	38 ± 0.02 µM	14 ± 0.8 µM	1.9	21 ± 1 µM	27 ± 0.9 µM	1.2	–	–	–	–	–
Cc1ccc2c(=O)c(O)c(-c3cccc(Cl)c3)oc2c1 [F8, 2-(3-Chlorophenyl)-3-hydroxy-7-methyl-4H-chromen-4-one]	7.16 µM	0.54 µM	17.1 µM	23.9 µM	8.3 ± 2.1 µM	2.7	6.7 ± 1.5 µM	3.3	22 ± 0.2 µM	8.4 ± 0.4 µM	3.1	22 ± 3 µM	26 ± 3.8 µM	1.1	11.3%	6.5%	5.84%	12.8%	–

Second part, led by results:

IC50 (CDK2/Cyclin A)	IC50 (c-Kit)	IC50 (CDK2/Cyclin E)	IC50 (mTOR/FRAP1)	SMILES	IC50 (A431 cells [1])	selectivity index (A431 cells [1])	IC50 (UWBCC1 cells)	selectivity index (UWBCC1 cells)	IC50 (HaCaT)	IC50 (A375 cells [2])	selectivity index (A375 cells [2])	IC50 (SK-Mel-28 cells)	IC50 (Melanocyte)	selectivity index (SK-Mel-28 cells)	DAPI (+) apoptotic cells (A375 cells [3]; A375, treated 36 hours at IC50)	DAPI (+) apoptotic cells (A375 cells [3]; [8])	DAPI (+) apoptotic cells (A431 cells [4]; [9])	DAPI (+) apoptotic cells (A431 cells [4]; A431, treated 36 hours at IC50)	other results
4.57 µM	1.74 µM	5.7 µM	11.5 µM	O=c1c(O)c(-c2cccc(Cl)c2)oc2ccc(F)cc12 [F17, 2-(3-Chlorophenyl)-6-fluoro-3-hydroxy-4H-chromen-4-one]	10 ± 2.6 µM	3.8	8.1 ± 1.2 µM	4.7	38 ± 0.8 µM	13 ± 1 µM	2.5	25 ± 3.4 µM	32 ± 0.72 µM	–	17.7%	6.9%	8.81%	18.4%	inhibition of wound closure (A375 and A431 cells [5]): 28–72%
30.1 µM	0.26 µM	–	–	CCOc1ccc(-c2oc3cc(Cl)ccc3c(=O)c2O)cc1F [F21, 7-Chloro-2-(4-ethoxy-3-fluorophenyl)-3-hydroxy-4H-chromen-4-one]	8.2 ± 0.2 µM	3.2	–	–	26 ± 0.4 µM	8.6 ± 0.4 µM	3.2	12 ± 3 µM	27 ± 0.1 µM	2.3	–	5.4%	8.8%	14.4%	inhibition of mTOR kinase activity (in words) (mTOR/FRAP1): did not substantively inhibit
12.7 µM	0.33 µM	–	1.64 µM	Cc1cc2oc(-c3ccc(OCc4ccccc4)cc3)c(O)c(=O)c2cc1Cl [F19, 2-(4-(Benzyloxy)phenyl)-6-chloro-3-hydroxy-7-methyl-4H-chromen-4-one]	1.5 ± 0.3 µM	19	1.1 ± 0.4 µM	25	28 ± 0.31 µM	13 ± 2.6 µM	1.7	19 ± 3 µM	27 ± 1 µM	1.2	13.3%	5.6%	6.71%	14.2%	–
4.77 µM	0.09 µM	> 100 µM	–	Cc1cc([N+](=O)[O-])c2oc(-c3ccc(Br)cc3)c(O)c(=O)c2c1 [F20, 2-(4-Bromophenyl)-3-hydroxy-6-methyl-8-nitro-4H-chromen-4-one]	0.2 ± 0.1 µM	~170	0.12 ± 0.11 µM	–	34 ± 0.6 µM	6.3 ± 1 µM	5.6	17 ± 3 µM	35 ± 0.23 µM	2.1	20.4%	8.2%	14.6%	27.7%	percentage of colonies (in words) (A375 and A431 cells [6]): significantly reduced; expression level of pro-apoptotic protein Bax (A375 and A431 cells [7]): significantly increased; level of anti-apoptotic protein Bcl-2 (A375 and A431 cells [7]): decreased; protein expression levels of cyclin A2, cyclin E2 and CDK2 (A375 and A431 cells [7]): significantly suppress; protein expression levels of phosphorylated c-Kit (A375 and A431 cells [7]): significantly suppressed; protein expression levels of cleaved caspases −3, −7, −8 and PARP (A375 and A431 cells [7]; vs untreated controls): elevated; inhibition of mTOR kinase activity (in words) (mTOR/FRAP1): did not substantively inhibit; scratched wound area closure (in words) (A375 and A431 cells [5]; dose-dependent): significantly decreased
